Read-outs that look alike come from different tables or passages of the source.
How the values were obtained:
[1] = tested on: A2780 ovarian cancer cells; test: Intracellular calcein assay; assay type: cell-based; details: A2780, 40 μM, 24 h
How it was run: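 Calcein-AM delivered calcein to the cytosol, where it is partly quenched by labile iron. Cells were incubated with test compound (40 μM), and the rise in calcein fluorescence was measured against DMSO vehicle. A2780 cells were sampled after 1, 3 and 24 h. Triplicate; mean ± standard deviation; t-tests.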

Caco-2 (Colon) = test: Resazurin antiproliferative assay, 72 h; assay type: cell-based; details: read-out: IC50 Caco-2 (Colon)
How it was run: (§1)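 Cells were incubated with test compound for 72 h. Viability was read by the fluorescence-based resazurin assay (reduction to resorufin), chosen because formazan absorbance (400–800 nm) interferes with colorimetric probes. IC50 values were derived for each line. The panel was cancer lines plus MRC-5 normal lung fibroblasts.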

MRC-5 (Normal lung) = test: Resazurin antiproliferative assay, 72 h; assay type: cell-based; details: read-out: IC50 MRC-5 (Normal lung), mean ± SDM, n=3
How it was run: as §1

[2] = tested on: tested cancer cell lines (A2780, MDA-MB-231, Caco-2, A549); test: Resazurin antiproliferative assay, summary over the cancer cell panel; assay type: cell-based; details: 72 h, read-out: IC50 range in the tested cancer cell lines
How it was run: as §1

[3] = tested on: A2780 ovarian cancer cells; test: Cell cycle distribution by flow cytometry; assay type: cell-based; details: A2780, 40 μM, 24 h
How it was run: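 A2780 cells were treated with test compound at 40 μM for 24 h, then analysed by flow cytometry for cell-cycle phase distribution. Triplicate experiments; mean ± standard deviation; t-tests against DMSO vehicle only.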

[4] = tested on: ferritin heavy chain (ferritin H); test: Western blot of ferritin H expression in A2780 cells; assay type: cell-based; details: A2780, 40 μM, 24 h
How it was run: (§2)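 Cells were treated with test compound for 24 h; A2780 cells were treated at 40 μM. Lysates were analysed by Western blot for TfR1 and ferritin heavy chain, with β-actin as loading control. n=4; t-tests against DMSO vehicle. Ferric ammonium citrate supplementation served as an iron-replete comparison in A2780.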

[5] = In vitro calcein competition for Fe; details: 50 mM HEPES buffer pH 7.4 and MeOH 3:1 v/v
How it was run: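 Cell-free competition: calcein was quenched with Fe(II) (1.0 equiv) in 50 mM HEPES pH 7.4/MeOH (3:1 v/v). Test compound was then added, and recovery of calcein fluorescence was taken as displacement of iron from the probe.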

MDA-MB-231 (Breast) = test: Resazurin antiproliferative assay, 72 h; assay type: cell-based; details: read-out: IC50 MDA-MB-231 (Breast)
How it was run: as §1

[6] = tested on: ferritin heavy chain (ferritin H); test: Western blot of ferritin H expression in MRC-5 cells; assay type: cell-based; details: MRC-5, 24 h
How it was run: as §2

[7] = tested on: transferrin receptor 1 (TfR1); test: Western blot of TfR1 expression in A2780 cells; assay type: cell-based; details: A2780, 40 μM, 24 h
How it was run: as §2

A2780 (Ovary) = test: Resazurin antiproliferative assay, 72 h; assay type: cell-based; details: read-out: IC50 A2780 (Ovary)
How it was run: as §1

[8] = tested on: MRC-5 normal lung fibroblasts; test: Intracellular calcein assay; assay type: cell-based; details: MRC-5, 40 μM, 24 h
[9] = tested on: transferrin receptor 1 (TfR1); test: Western blot of TfR1 expression in MRC-5 cells; assay type: cell-based; details: MRC-5, 24 h
How it was run: as §2

[10] = tested on: A2780 ovarian cancer cells; test: Apoptotic cell death by flow cytometry; assay type: cell-based; details: A2780, 40 μM, 48 h
How it was run: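 A2780 ovarian cancer cells were exposed to test compound (40 μM) for 48 h. Flow cytometry then scored the fractions of cells in early and late apoptosis. Runs were in triplicate, reported as mean ± standard deviation, with t-tests against DMSO vehicle.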

A549 (Lung) = test: Resazurin antiproliferative assay, 72 h; assay type: cell-based; details: read-out: IC50 A549 (Lung)
How it was run: as §1

A2780 cells = assay type: cell-based; details: A2780, 40 μM, 48 h, FAC (50 μM) or holo-Tf (50 μM)
[11] = Distribution coefficient by shake-flask method; assay type: physicochemical; details: octanol and PBS (pH 7.4), HPLC
[12] = Stability / reduction kinetics in fetal bovine serum by HPLC; assay type: in vitro ADME
[13] = resazurin assay, 72 h, mean ± SDM, n=3

In the case of `O=C(O)c1ccc(-n2nc(-c3ccccc3O)nc2-c2ccccc2O)cc1` [DFX, deferasirox], the “Increase of calcein fluorescence” value [1] is reported as ~ 54%, the IC50 (Caco-2 (Colon); Homo sapiens, Caco-2, 72 h) is reported as 67 ± 2 µM and the IC50 (MRC-5 (Normal lung)) is reported as 220 ± 20 µM. For the same compound, the IC50 [2] was 15 to 67 µM, the “Effect on cell cycle distribution” value [3] was “S-phase arrest” and the “Ferritin H expression level” value [4] was “degradation of ferritin”. The “Restoration of calcein fluorescence (displacement of Fe(II) from calcein)” value [5] was “fully restore its initial fluorescence”, the IC50 (MDA-MB-231 (Breast); Homo sapiens, MDA-MB-231, 72 h) was 17 ± 1 µM and the “Ferritin H expression level” value [6] was “maintained similar effects, albeit less pronounced”. The TfR1 expression level [7] was “increase of TfR1 expression”, the IC50 (A2780 (Ovary); Homo sapiens, A2780, 72 h) was 15 ± 1 µM and the “Increase of calcein fluorescence” value [8] was ~ 34%. For the same compound, the TfR1 expression level [9] was “maintained similar effects, albeit less pronounced”, the “Cells in late apoptosis” value [10] was 42% and the IC50 (A549 (Lung); Homo sapiens, A549, 72 h) was 21 ± 3 µM. For the same compound, the “Effect of iron supplementation on cytotoxicity” value (A2780 cells) was “could be rescued by iron supplementation”.
Compound `Cc1nc(-[n+]2nc(-c3ccccc3)nn2-c2ccccc2)sc1C.[Br-]` [MTT] has an IC50 (Caco-2 (Colon); [13]) of 92 ± 7 µM, an IC50 (MRC-5 (Normal lung)) of 32 ± 5 µM and an IC50 (MDA-MB-231 (Breast); [13]) of 48 ± 7 µM. For the same compound, the “Log Do/pH7.4” value [11] was 0.1, the “Half-life t1/2 in serum” value [12] was over 24 h and the “Stability (serum, 24 h), remaining” value ([12]; 24 h) was 58%. The IC50 (A2780 (Ovary); [13]) was 45 ± 9 µM and the IC50 (A549 (Lung); [13]) was 44 ± 9 µM.
For `O=C(O)CC(O)(CC(=O)O)C(=O)O` [citric acid], the “Restoration of calcein fluorescence (displacement of Fe(II) from calcein)” value [5] was “fail to displace calcein-bound iron(II)”.
For ferric ammonium citrate [FAC], the “Ferritin H expression level” value [4] was “increase of ferritin H levels”, the “Ferritin H expression level” value [6] was “maintained similar effects, albeit less pronounced” and the TfR1 expression level [7] was “decrease of TfR1”. For the same compound, the TfR1 expression level [9] was “maintained similar effects, albeit less pronounced”.

Reference: PMC10521327 (Journal of the American Chemical Society, 2023)
